# HTR5A inv ctr: inverse agonist of human HTR5A in OPRM1-OPRD1 counter-screen; HTR5A cell line, luminescence, inverse agonism; inhibition, % at 9.3 µM; 340,000 tested, 0.083% active; AID 504634; in the data active means inhibition mostly above about 23%, no sharp cut-off; inactive means mostly below about 18%;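 further: 0% = cells with DMSO and 100% = no-cell wells with DMSO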
# Target sequence (P47898 whole entry, looked up): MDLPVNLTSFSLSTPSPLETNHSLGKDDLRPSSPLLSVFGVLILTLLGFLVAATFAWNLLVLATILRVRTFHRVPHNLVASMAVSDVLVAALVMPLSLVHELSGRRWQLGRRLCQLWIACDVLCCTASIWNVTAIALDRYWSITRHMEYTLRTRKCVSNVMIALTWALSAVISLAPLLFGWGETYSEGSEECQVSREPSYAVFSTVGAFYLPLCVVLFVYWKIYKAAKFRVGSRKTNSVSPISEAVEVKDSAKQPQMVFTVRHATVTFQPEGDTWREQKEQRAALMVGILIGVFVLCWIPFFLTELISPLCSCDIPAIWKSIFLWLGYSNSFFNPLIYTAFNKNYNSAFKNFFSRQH
# HTR5A ag ctr: HTR5A agonism, opioid heterodimer counter-screen; AID 504692; P47898; activation, % at 9.3 µM; 340,000 tested, 0.61% active; HTR5A agonist assay, luminescence, cell-based; in the data active means activation mostly above about 9.5%, no sharp cut-off; inactive means mostly below about 7.6%;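 further: 0% = cells with vehicle only and 100% = reference agonist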
# DAGLB inh: diacylglycerol lipase beta (human) inhibition; Q8NCG7; HEK293T DAGLB membrane lysate, EnzChek fluorogenic substrate; inhibition, % at 5.17 µM; 340,000 tested, 0.059% active; in the data active means inhibition above about 34%;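 further: 0% = enzyme with vehicle and 100% = wells lacking enzyme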
# MOR-DOR ag: agonists of human mu-delta opioid receptor heterodimerization; P35372+P41143; cells, OPRM1-OPRD1 heterodimerization, luminescence; 340,000 tested, 0.3% active; AID 504326; activation, % at 9.3 µM;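 further: 0% = vehicle-treated cells and 100% = reference agonist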
# Arr AP2 block: human beta-arrestin and AP2 interaction inhibition | 340,000 tested, 0.31% active | FITC-arrestin peptide / GST-AP2 beads, flow cytometry; AP2 beta2 appendage carries R879A mutation | inhibition, % at 10 µM;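 active means inhibition above a set limit, near 3 SD of compounds lacking own fluorescence, cut at about 54% in these data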;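 further: plate controls were DMSO wells for no effect and 5 µM unlabelled arrestin peptide for full effect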
#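 System: GST-tagged AP2 beta2-adaptin appendage (R879A) on 4 µm glutathione beads / Reagent: FITC-arrestin peptide, 50 nM / Detection: HyperCyt-sampled flow cytometry, FL1 channel, ex 488/em 535 nm / Timing: 12 min plus 1 h, RT / Buffer or medium: PBS plus Tween 20 (0.05%) and BSA (0.1%)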
# MOR-DOR inv ag: mu-delta opioid heterodimer inverse agonism | P35372+P41143 | cell-based MOR-DOR heterodimer luminescence | inhibition, % at 9.3 µM | 340,000 tested, 0.21% active | AID 504357; in the data active means inhibition above about 22%, passing the limit was not always enough;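 further: 0% = cells with DMSO and 100% = wells without cells with DMSO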
# MOR-DOR ag conf: confirmation of human OPRM1-OPRD1 heterodimerization agonists; shares compounds with MOR-DOR ag; cells, MOR-DOR heterodimerization, luminescence complementation; activation, % at 9.3 µM; 830 tested, 45% active; AID 504904;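 further: 0% = vehicle-treated cells and 100% = reference agonist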
# HTR5A ag ctr2: counter-screen for OPRM1-OPRD1 agonists: human HTR5A agonism | HTR5A agonist counterscreen, cell luminescence | activation, % at 9.3 µM | 830 tested, 8% active | shares compounds with MOR-DOR ag; in the data active means activation above about 17%;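 further: 0% = vehicle-treated cells and 100% = reference agonist response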
# An asterisk follows results filed as active; i = inactive; / = not tested or not shown. Sampled rows, rich in hits. Any-hit rate of the full collection: about 1.4%. Unless noted, no stated cut-off is given here; in the data, active means activation above about 18%; inactive means the rest.
SMILES,HTR5A inv ctr,HTR5A ag ctr,DAGLB inh,MOR-DOR ag,Arr AP2 block,MOR-DOR inv ag,MOR-DOR ag conf,HTR5A ag ctr2
O=C(Nc1cccc(NC(=O)c2cccc([N+](=O)[O-])c2)n1)c1cccc([N+](=O)[O-])c1,11,-3,1,24*,-1,-116,18*,3
COC(=O)C1=C(C)N(CCCCCC(=O)O)C(=O)NC1c1ccccc1 (stereo unspecified),-48,18,-3,-1,23,8,/,/
Cc1ccc(CNS(=O)(=O)c2ccc(-n3cccn3)cc2)cc1,/,/,-1,/,/,/,/,/
Cc1ccc2nc(-c3ccc4c(c3)OCCO4)cn2c1,-27,0,0,-1,13,4,/,/
CC(C)(C)OC(=O)N1CCCC(C(=O)Nc2ccc(C(=O)NCc3ccccc3)cc2)C1 (stereo unspecified),14,-4,1,0,38,1,/,/
CC1C(=O)N(Cc2cn(CCC3OCCCO3)nn2)CCS(=O)(=O)N1Cc1ccc(-c2ccc(Cl)c(Cl)c2)cc1 (stereo unspecified),/,/,-4,/,/,/,/,/
CC(=O)N1C[C@H]2CON(C)[C@H]2C[C@H]1c1cccc(-c2ccc(C#N)cc2)c1,/,/,-4,/,/,/,/,/
COCC(=O)OC1CCn2c1nc1c2C(=O)C(C)=C(NC(C)=O)C1=O (stereo unspecified),-22,6,-7,23*,10,-111,-2,-4
CCOc1cc(C(=O)CSc2nnc(CNc3ccc(Cl)cc3)o2)ccc1NC(=O)CC,-53,30*,3,65*,-35,-370,77*,25*
COc1ccc(CN2CCc3c([nH]c4ccccc34)C2)c(OC)c1C,12,-3,0,70*,6,-344,38*,1
CC1=NN(c2ccccc2)C(=O)C1N=Nc1ccccc1 (stereo unspecified),20,6,2,0,4,-3,/,/
O=C(OCc1ccc([N+](=O)[O-])cc1)C1CC(=O)N(Cc2ccccc2)C1 (stereo unspecified),2,0,-1,-1,-6,7,/,/
O=C(Nc1ccc(F)c([N+](=O)[O-])c1)c1ccc2c(c1)OCCO2,-12,-4,0,0,-1,1,/,/
Cc1ccc2cc(C(c3nnnn3Cc3ccccc3)N3CCc4ccccc43)c(=O)[nH]c2c1 (stereo unspecified),-10,-3,2,20*,12,-108,60*,-1
Oc1c(Cl)cc(Cl)c2cccnc12,24,-9,0,8,9,-40,/,/
COC(=O)C[C@@H]1C[C@H]2c3cc(NS(C)(=O)=O)ccc3O[C@H]2[C@H](CO)O1,/,/,-2,/,/,/,/,/
CCc1ccc(C(=O)c2cnc3ccc(OC)cc3c2N2CCN(CC)CC2)cc1,7,-3,0,111*,0,i,-1,-1
COc1ccccc1N1CCN(C(c2cccs2)C(C)NC(=O)c2cccs2)CC1 (stereo unspecified),2,-6,-4,23*,-3,-138,13,8
CCOc1cc(/C=N/NC(=O)c2ccncc2)ccc1OC(=O)c1ccc([N+](=O)[O-])cc1,-24,9,1,45*,29,-252,13,4
Cc1cc(C2(c3ccc(O)c(C)c3)C(=O)Nc3ccccc32)ccc1O,-16,10,-1,20*,1,-92,-3,1
O=C(c1sc2ccccc2c1Cl)N(Cc1ccco1)C1CCS(=O)(=O)C1 (stereo unspecified),-26,0,2,53*,3,-283,54*,0
CCCCNC(=O)Cn1c(=O)oc2cc(S(=O)(=O)N3CC(C)CC(C)C3)ccc21 (stereo unspecified),13,-5,1,1,33,-6,/,/
CC(C)=CCN1CCN(CCC2=C(C)CCCC2(C)C)CC1CCO (stereo unspecified),0,3,-4,24*,48,-170,0,1
COCCNC(=S)N(C)[C@H]1C[C@H]2c3cc(-c4ccccc4)ccc3CCN2C(=O)[C@H]1[C@H](C)O,/,/,3,/,/,/,/,/
O=[N+]([O-])c1ccc(N2CCCC2)c([N+](=O)[O-])c1,/,/,2,/,/,/,/,/
SMILES,HTR5A inv ctr,HTR5A ag ctr,DAGLB inh,MOR-DOR ag,Arr AP2 block,MOR-DOR inv ag,MOR-DOR ag conf,HTR5A ag ctr2
COc1ccc(C(CNC(=O)Cc2cccs2)N(C)C)cc1 (stereo unspecified),-3,0,-2,85*,24,i,-5,-4
CC(=O)Nc1ccc(S(=O)(=O)NC2=C(N3CCN(Cc4ccccc4)CC3)C(=O)c3ccccc3C2=O)cc1,7,-2,25,55*,2,-288,69*,-7
C[C@H]1CN([C@@H](C)CO)S(=O)(=O)c2ccc(Br)cc2O[C@@H]1CN(C)Cc1cccc(F)c1,/,/,-7,/,/,/,/,/
CC(=O)Nc1cccc(-c2csc(Nc3ccc(Cl)cn3)n2)c1,7,-1,1,-1,-32,7,/,/
CC(C)c1ccccc1NC(=O)c1cccc(NC(=O)c2ccccc2)c1,8,-1,-5,48*,6,-293,8,4
CC(C#N)(NC(=O)CN1CCN(S(=O)(=O)c2cccc(F)c2)CC1)C1CC1 (stereo unspecified),/,/,-3,/,/,/,/,/
Cc1ccc2c(c1)-c1cc(C)ccc1C2=O,-16,4,-8,3,-5,-18,/,/
CC(C)N(Cc1ccccc1)C(=O)CN1c2cccc3cccc(c23)S1(=O)=O,-6,2,-2,19*,5,-94,1,2
N#CC1c2ccccc2-c2ccccc2N1C(=O)c1ccccc1 (stereo unspecified),/,/,-10,/,/,/,/,/
Cc1cc2[nH]c3c4ccccc4nc(C)c3c2cc1C,-22,6,2,35*,0,-172,68*,14
Oc1ccc(-c2csc(Nc3ncccn3)n2)cc1,-18,6,1,23*,-9,-110,-2,-3
COc1cc(CN(C)C)cc(C=O)c1O,-2,1,2,-1,43,3,/,/
Cc1ccc(-c2nnc(SCC(=O)N/N=C/c3ccc(C)s3)n2-c2ccc(C)cc2)cc1,-16,1,6,18*,-1,-87,10,2
Cc1ccc2[nH]c(=O)c(C(c3nnnn3Cc3ccccc3)N3CCc4ccccc43)cc2c1 (stereo unspecified),25,-2,6,8,12,-40,/,/
CC1(C)CC(=O)C=C(c2n[nH]nc2C2CCCCC2)C1,/,/,-1,/,/,/,/,/
CCOc1ccc(-c2nnc(SCC(=O)Nc3ccc4c(c3)c3ccccc3n4CC)n2N)cc1,-2,1,0,33*,-7,-177,24*,19*
